Results: ChEMBL document CHEMBL4017524, “A Novel Arylurea Fatty Acid That Targets the Mitochondrion and Depletes Cardiolipin To Promote Killing of Breast Cancer Cells” (J Med Chem, 2017)
The source made the active and inactive calls. No cut-off for these calls is given here.

What was measured:
MDA-MB-231 [1] = assay: Induction of apoptosis in human MDA-MB-231 cells assessed as mitochondrial membrane disruption by measuring red to green fluorescence ratio at 10 uM after 24 hrs by JC-1 staining based microscopic method relative to control; format: functional
In short: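 Cells exposed for 24 h at 10 µM, then stained with the cationic dye JC-1. Red (aggregate, intact inner membrane) to green (monomer) fluorescence ratio expressed relative to DMSO control. Mean±SEM of three experiments.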

MDA-MB-231 [2] = assay: Cytotoxicity against human MDA-MB-231 cells assessed as decrease in ATP production at 10 uM after 24 to 48 hrs by CellTiter-Glo luminescent assay; format: functional, cell-based
MDA-MB-231 [3] = assay: Induction of apoptosis in human MDA-MB-231 cells assessed as mitochondrial membrane disruption at 10 uM after 6 hrs by JC-1/Hoechst 33342 staining based fluorescence microscopic assay; format: functional, cell-based
In short: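 Treatment with 10 µM or DMSO for 6 h. Cells were washed twice with serum-free medium, then incubated with JC-1 in serum-free medium at 37°C for 20 min. Hoechst 33342 nuclear counterstain, then fluorescence microscopy of green monomers versus red aggregates.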

MDA-MB-231 [4] = assay: Cytotoxicity against human MDA-MB-231 cells assessed as decrease in cell adherence at 40 uM after 48 hrs by crystal violet staining based assay; format: functional
MDA-MB-231 [5] = assay: Cell cycle arrest in human MDA-MB-231 cells at 10 uM after 24 hrs by propidium iodide staining based flow cytometric analysis
MDA-MB-231 [6] = assay: Cytotoxicity against human MDA-MB-231 cells assessed as decrease in cell viability at 40 uM after 48 hrs by crystal violet staining based assay; format: functional
MDA-MB-231 [7] = assay: Induction of apoptosis in human MDA-MB-231 cells at 10 uM after 48 hrs by annexin VFITC/7AAD staining based flow cytometry; format: functional, cell-based
In short: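 Annexin V-FITC/7AAD flow cytometry of cells after 48 h at 10 µM. Quadrants: E4 annexin V only (early apoptotic), E2 dual-stained (late apoptotic), E1 7AAD only, E3 unstained (viable). Compared with DMSO control. Mean±SEM from three experiments.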

MDA-MB-231 [8] = assay: Induction of apoptosis in human MDA-MB-231 cells assessed as increase in caspases 3/7 activity at 10 uM after 48 hrs by Caspase-Glo assay; format: functional, cell-based

Row | SMILES | Activity (MDA-MB-231 [1]) | Activity (MDA-MB-231 [2]) | further results
1 | O=C(O)CCCCCCCCCCCCCCCNC(=O)Nc1ccc(I)cc1 | inactive | inactive | –
2 | CNC(=O)c1cc(Oc2ccc(NC(=O)Nc3ccc(Cl)c(C(F)(F)F)c3)cc2)ccn1 | – | – | Activity (MDA-MB-231 [3]): Active
3 | COc1ccc(NC(=O)NCCCCCCCCCCCCCCCC(=O)O)cc1 | inactive | inactive | –
4 | Cc1ccc(NC(=O)NCCCCCCCCCCCCCCCC(=O)O)cc1 | inactive | inactive | –
5 | O=C(O)CCCCCCCCCCCCCCCNC(=O)Nc1ccc(Cl)cc1 | inactive | inactive | –
6 | O=C(O)CCCCCCCCCCCCCCCNC(=O)Nc1ccccc1 | inactive | inactive | Activity (MDA-MB-231 [4]): inactive; Activity (MDA-MB-231 [5]): inactive; Activity (MDA-MB-231 [6]): inactive; Activity (MDA-MB-231 [7]): inactive; Activity (MDA-MB-231 [8]): inactive
